In the library only some 2% were active in any assay of this set; here they are far more common.
rRNA inh HTS – reduced GFP signal of wild-type E. coli, primary screen, bacterial rRNA inhibitor project, GFP/RFP fluorescence, OD600, single point | E. coli WT GFP vs humanized-ribosome RFP mutants, 24 h; hits give low values; DMSO median 0, no signal -100 | GFP signal change (wild-type ribosome), % (no concentration beside the values) | 350,000 compounds, 1.6% hits | AID 720706, 2013;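 active = significant combined selectivity score with lowered wild-type GFP, culture density cut under 30%, mutant RFP and density less affected; inactive = any of these conditions unmet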
RAD54 inh – inhibitors of human RAD54 branch migration, primary screen, biochemical, fluorescence, single point. inhibition, % at 10.4 µM. AID 602329, 2012. 360,000 compounds, 0.14% hits. RAD54 Holliday junction branch migration, FAM/BHQ fluorescence. DNA repair and recombination protein RAD54-like (Homo sapiens), Q92698;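 active = mean normalized replicate activity at least 40 and at least half of replicates scoring 40 or more; inconclusive = only one of the two criteria met; inactive = mean below 40 and under half of replicates reaching 40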;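 also: 0% = median of neutral control wells and 100% = median of positive control wells; inhibitors cause a drop in the FAM fluorescence signal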
E-sel inducer – E-selectin induction in HUVECs, primary screen, imaging, HUVEC, immunofluorescence imaging, single point | P16581 | normalized: neutral wells 0, TNF-alpha wells 100 | activation, % at 7.58 µM | 260,000 compounds, 0.37% hits;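 active = mean E-selectin-positive cell signal at least 10% of the positive control, reached in at least 60% of replicates, without over 20% cell loss; inconclusive = no rule given, readout overlaps actives, possibly toxicity-flagged; inactive = the rest, including those meeting only one limit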
Target sequence (P16581 whole entry, looked up): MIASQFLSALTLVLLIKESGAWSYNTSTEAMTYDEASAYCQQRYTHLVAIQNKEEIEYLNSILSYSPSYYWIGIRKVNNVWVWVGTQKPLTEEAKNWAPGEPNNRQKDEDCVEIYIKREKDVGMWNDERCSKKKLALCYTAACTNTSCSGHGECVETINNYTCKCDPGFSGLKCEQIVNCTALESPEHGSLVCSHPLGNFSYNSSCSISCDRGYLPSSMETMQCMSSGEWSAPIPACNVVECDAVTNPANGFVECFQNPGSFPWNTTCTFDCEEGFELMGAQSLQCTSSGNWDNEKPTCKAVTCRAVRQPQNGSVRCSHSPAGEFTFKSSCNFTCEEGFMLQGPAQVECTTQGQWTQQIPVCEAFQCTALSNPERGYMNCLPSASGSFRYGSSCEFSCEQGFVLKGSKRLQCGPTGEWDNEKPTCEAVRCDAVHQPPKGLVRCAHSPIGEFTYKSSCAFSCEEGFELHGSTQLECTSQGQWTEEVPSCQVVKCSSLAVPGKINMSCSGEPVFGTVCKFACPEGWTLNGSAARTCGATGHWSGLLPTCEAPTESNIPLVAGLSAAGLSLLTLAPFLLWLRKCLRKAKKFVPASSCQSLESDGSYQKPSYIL
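assay system = HUVEC, human umbilical vein endothelial cells | input = 3,000 HUVEC seeded per well | medium = EGM-2 growth medium on 0.1% gelatin-coated wells | dosing = one compound dose added by pin transfer | signal = immunofluorescence imaging | read-out basis = % PE-positive cells | control set = TNF-alpha, DMSO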
Xi reactivation – activators of inactive X chromosome reactivation, primary screen, imaging, XiGFP fibroblasts, GFP high-content imaging, set 2; XiGFP mouse fibroblasts, % GFP-positive cells imaging, 3 d; cells co-treated with 5-aza-dC sensitizer; scaled so ellipticine positive control = 100%; activation, % at 7.58 µM; 360,000 compounds, 0.055% hits; AID 743238, 2013;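 active = mean normalized replicate activation at least 10% and every replicate at or above 10%; inconclusive = only one of the two criteria met; inactive = mean below 10% and not all replicates reach 10%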;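 also: 0% = median of on-plate neutral control wells and 100% = ellipticine 6 µM median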
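System: SV40-immortalized XiGFP fibroblast cells, line 68-5-11 / Incubation: 3-day compound exposure, then 15 min fixation at room temperature / Compound: single concentration per compound, delivered by pin transfer / Buffer or medium: DMEM plus 5-aza-dC sensitizer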
RAD52 inh – RAD52 DNA annealing inhibitors, primary screen, biochemical, FRET, single point, set 2; DNA repair protein RAD52 homolog (Homo sapiens), P43351; recombinant RAD52 DNA annealing, FRET fluorescence; inhibition, % at 18.7 µM; 360,000 compounds, 0.46% hits; AID 651710, 2012;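 active = every replicate showing at least 50% inhibition; inconclusive = mean inhibition at least 50% but not in every replicate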
PglD inh – C. jejuni PglD acetyltransferase inhibitors, primary screen, biochemical, DTNB colorimetric, single point | purified PglD enzyme, DTNB colorimetric CoA detection | inhibition, % at 12.5 µM | UDP-N-acetylbacillosamine N-acetyltransferase PglD (Campylobacter jejuni) | 360,000 compounds, 0.098% hits; in the data active = inhibition above about 16%, passing the limit was not always enough; inconclusive = no clear call, values can overlap the other calls
AID977621 – growth inhibition of wild-type GFP E. coli, dose response, H69 mutant RFP, cherry-pick | shares compounds with rRNA inh HTS | E. coli wild-type GFP strain growth, fluorescence, 24 h | activity change, negative = inhibition at 50 µM | 1,900 tested, under 10 active | AID 977621, 2014;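 active = Wild-type ribosome reporter drop at least double the humanized mutant ribosome reporter drop, growth loss under a set limit; inconclusive = no clear call, values can overlap the other calls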;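 also: wild-type GFP and H69 mutant RFP strains grown together 50/50 in each well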
AID977628 – E. coli growth inhibition, wild-type GFP versus h24 humanized RFP strain, dose response, h24 mutant RFP vs wild-type GFP, cherry-pick | 1,900 tested, under 10 active | E. coli WT GFP strain growth, fluorescence, 24 h | activity change, negative = inhibition at 50 µM | shares compounds with rRNA inh HTS;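 active = compound lowering the normal-ribosome reporter at least twice as much as the humanized-ribosome reporter, growth loss under a set limit; inconclusive = no clear call, values can overlap the other calls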;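 also: wild-type GFP and h24 humanized RFP strains co-cultured 1 to 1 per well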
Numbers without * were called inactive.

`CCN(C(=O)COC(=O)CCc1ccccc1)c1ccccc1` gave rRNA inh HTS -34*, RAD54 inh -1, Xi reactivation 0, RAD52 inh -13, PglD inh -1 and AID977628 -7.7.
For COc1ccccc1CNC(=O)CN1C(=O)NC(c2ccccc2)(c2ccccc2)C1=O the results were rRNA inh HTS -16*, E-sel inducer 0, Xi reactivation 0, RAD52 inh -17 and AID977621 -0.42.
Screening C[C@H](CO)N1C[C@H](C)[C@H](CN(C)C(=O)Nc2ccc(F)cc2)Oc2c(NC(=O)Nc3ccccc3)cccc2C1=O returned rRNA inh HTS -23*, RAD54 inh 9, E-sel inducer 0, Xi reactivation 0, RAD52 inh -20, PglD inh 1, AID977621 -8.6 and AID977628 inconclusive.
COc1ccc(C(=O)NC(=S)NNC(=O)c2ccccc2O)cc1 was read as rRNA inh HTS 8, RAD54 inh -9, E-sel inducer 0, Xi reactivation 0, RAD52 inh -16 and PglD inh 5.
`O=C(Nc1ccc2c(c1)[C@@H]1C[C@H](CC(=O)N3CCOCC3)O[C@H](CO)[C@@H]1O2)C1CCOCC1` gave rRNA inh HTS 3, RAD54 inh -3, E-sel inducer 0, Xi reactivation 0, RAD52 inh -18 and PglD inh -3.
For Cc1nn(Cc2cccc(F)c2)c(C)c1NC(=O)c1c(Cl)cnn1C the results were rRNA inh HTS -18*, Xi reactivation 0, RAD52 inh -7, AID977621 -4.8 and AID977628 -0.98.
For CC(C)OC(=O)C[N+](C)(C)CCN1C(=O)C2C(c3ccccc3)C=CC(c3ccccc3)C2C1=O (stereo unspecified) the results were rRNA inh HTS -34*, Xi reactivation 0, RAD52 inh 3, AID977621 -13 and AID977628 -14.
Screening Cc1noc(C)c1NC(=O)Nc1cccc2c1O[C@H](CN(C)S(=O)(=O)c1cn(C)cn1)[C@H](C)CN([C@@H](C)CO)C2=O returned rRNA inh HTS -2, RAD54 inh -6, E-sel inducer 0, Xi reactivation 0, RAD52 inh -4 and PglD inh -1.
`O=C(NCCOc1nc(N2CCCCC2)nc(N2CCCCC2)n1)Nc1ccccc1` gave rRNA inh HTS 1, RAD54 inh 7, Xi reactivation 0, RAD52 inh -3 and PglD inh 4.
Screening Cc1cccc(-c2ccc3[nH]c4c(c3c2)CCN2C[C@@H]([C@H](C)O)[C@@H](N(C)C(=O)NC3CCCCC3)C[C@@H]42)c1 returned rRNA inh HTS -49, RAD54 inh 4, E-sel inducer 0, Xi reactivation 0, RAD52 inh 6 and PglD inh -4.
For CC1Cc2cc(S(=O)(=O)N3CCN(c4cccc(Cl)c4)CC3)ccc2N1C(=O)C1CC1 (stereo unspecified) the results were rRNA inh HTS -26*, RAD54 inh 0, Xi reactivation 0, RAD52 inh -8, PglD inh 5, AID977621 -5.4 and AID977628 -8.8.
`COCC#Cc1ccc([C@@H]2[C@@H](CO)N3CCCCN(C(=O)CN(C)C)C[C@H]23)cc1` gave rRNA inh HTS 4, RAD54 inh 13, E-sel inducer 0, Xi reactivation 0, RAD52 inh 26 and PglD inh -3.
Screening CCC(=O)n1nc(-c2ccccc2)nc1NCc1ccccc1 returned rRNA inh HTS -3, RAD54 inh -25, RAD52 inh 8 and PglD inh 2.
`C=CCN(c1ccccc1)S(=O)(=O)c1ccc(Cl)c(C(=O)OCC(=O)NCCCN2CCCC2=O)c1` gave rRNA inh HTS -23*, RAD54 inh -2, E-sel inducer 8, Xi reactivation 0, RAD52 inh -12, PglD inh 3 and AID977621 1.1.
`O=C(NCc1ccco1)c1ccc(COc2cccc3ccccc23)cc1` gave rRNA inh HTS -24*, RAD54 inh -6, E-sel inducer 0, Xi reactivation 0, RAD52 inh -18, PglD inh -5 and AID977621 -16.
Cc1cc(C(=O)Nc2ccc3ccccc3c2)c(C)o1 was read as rRNA inh HTS -22*, RAD54 inh -4, Xi reactivation 0, RAD52 inh -18, PglD inh -3, AID977621 -9.3 and AID977628 -7.1.
O=C(COc1ccccc1Cl)Nc1nc(-c2ccncc2)cs1 was read as rRNA inh HTS -20*, RAD54 inh -2, E-sel inducer 2, Xi reactivation 0, RAD52 inh -6, PglD inh 0, AID977621 -3.8 and AID977628 -13.
For O=C(COc1ccc(/C=C\[N+](=O)[O-])cc1)N1CCOCC1 the results were rRNA inh HTS 18, E-sel inducer 0, Xi reactivation 0 and RAD52 inh -7.
`Cc1sc(C(=O)Nc2ccc3ccccc3c2)cc1CC(=O)O` gave rRNA inh HTS -31*, RAD54 inh 16, Xi reactivation 0, RAD52 inh -1, PglD inh -6 and AID977628 -5.1.
For CCOC(=O)COc1nc(N(C)C)nc(N(C)C)n1 the results were RAD54 inh 0 and PglD inh 2.
For Cc1ccc(S(=O)(=O)N(C)C[C@@H]2OCCCC[C@H](C)Oc3ccc(NC(=O)CCCCCC(=O)Nc4ccccc4N)cc3C(=O)N([C@H](C)CO)C[C@@H]2C)cc1 the results were rRNA inh HTS -2, RAD54 inh 1, E-sel inducer 0, Xi reactivation 0, RAD52 inh -37 and PglD inh -4.
`C[C@@H]1CCCCO[C@H](CN(C)C(=O)C2CCCCC2)[C@H](C)CN([C@@H](C)CO)C(=O)c2cc(NC(=O)Cc3ccccc3)ccc2O1` gave rRNA inh HTS -3, RAD54 inh 3, E-sel inducer 0, Xi reactivation 0, RAD52 inh -9 and PglD inh 0.
